Bioassay records deposited in PubChem BioAssay by several laboratories.
Granule exo inh: lytic granule exocytosis inhibition; TALL-104 LAMP-1 surface exposure, flow cytometry; cells stimulated with thapsigargin and PMA; inhibition, % at 10 µM; 360,000 compounds, 0.66% hits;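 active = inhibition above about 55%, limit read from the data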
ABHD5 PLIN5 PPI: blocks binding of human ABHD5 to perilipin-5 | Q00G26+Q8WTS1 | Split G. princeps luciferase complementation, luminescence, 4 h | inhibition, % at 4 µM | 360,000 compounds, 0.78% hits | AID 602281;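 active = inhibition above the mean inhibition across every tested compound plus 3 SD, cut at about 22% in these data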;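 note: 0% = DMSO only wells and the 100% control is not disclosed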
Target sequence (Q00G26 whole entry, looked up): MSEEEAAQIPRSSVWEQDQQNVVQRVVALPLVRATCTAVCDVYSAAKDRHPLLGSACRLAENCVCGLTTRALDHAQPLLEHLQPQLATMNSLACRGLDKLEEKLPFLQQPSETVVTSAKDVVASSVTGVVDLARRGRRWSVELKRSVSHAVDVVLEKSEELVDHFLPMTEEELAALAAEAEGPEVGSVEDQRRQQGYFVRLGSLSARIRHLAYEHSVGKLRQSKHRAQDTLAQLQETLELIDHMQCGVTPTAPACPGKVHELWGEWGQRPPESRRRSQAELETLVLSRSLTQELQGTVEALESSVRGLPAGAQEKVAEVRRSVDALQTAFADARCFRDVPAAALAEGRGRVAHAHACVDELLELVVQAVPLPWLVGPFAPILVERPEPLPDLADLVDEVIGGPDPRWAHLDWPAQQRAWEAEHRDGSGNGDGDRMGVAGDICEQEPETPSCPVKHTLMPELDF
Target sequence (Q8WTS1 whole entry, looked up): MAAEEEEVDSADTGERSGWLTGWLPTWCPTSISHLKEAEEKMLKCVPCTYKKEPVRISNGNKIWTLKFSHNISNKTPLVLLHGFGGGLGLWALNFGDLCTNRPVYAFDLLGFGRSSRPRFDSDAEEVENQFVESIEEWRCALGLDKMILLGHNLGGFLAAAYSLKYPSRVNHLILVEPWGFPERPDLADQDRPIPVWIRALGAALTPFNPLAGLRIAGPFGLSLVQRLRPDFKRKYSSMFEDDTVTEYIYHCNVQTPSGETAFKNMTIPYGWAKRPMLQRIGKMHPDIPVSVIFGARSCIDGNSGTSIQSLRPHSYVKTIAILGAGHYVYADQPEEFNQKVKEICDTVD
HKDC1 inh: inhibitors of human hexokinase HKDC1; 340,000 compounds, 0.16% hits; inhibition, % at 20 µM; Q2TB90; AID 493160; recombinant HKDC1, G6PDH/diaphorase resazurin coupled fluorescence;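 active = inhibition above about 35% when tested at 20 µM, limit read from the data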;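 note: plate controls were DMSO wells with enzyme for no effect and DMSO wells lacking enzyme for full effect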
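Assay system – recombinant HKDC1 (HK5) hexokinase enzyme, produced in-house · Input – HKDC1 at 5 µg/mL · Reagent – glucose plus 1 mM ATP as hexokinase substrates · Timing – 90 min reaction incubation at room temperature, dark · Measured by – G6PDH/diaphorase-coupled fluorescence, 1 mM NADP, 100 µM resazurin, 525/613 nm · Benchmarks – DMSO-enzyme wells negative, buffer-substituted wells positive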
PfGluPho inh: PfG6PD (Plasmodium falciparum) enzyme inhibition; inhibition, % at 20 µM; 350,000 compounds, 0.78% hits; AID 504690; PfGluPho enzyme, NADPH resazurin-diaphorase fluorescence;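 active = inhibition reaching at least a set limit at 20 µM in the primary screen, cut at about 59% in these data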;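 note: 0% = DMSO wells with substrate and 100% = DMSO wells lacking glucose-6-phosphate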
HKDC1 act conf: HKDC1 (human) activation, single-dose confirmed; shares compounds with HKDC1 inh; recombinant HKDC1, G6PDH/diaphorase resazurin fluorescence; hits give low values; inhibition, % at 20 µM; 740 compounds, 14% hits; AID 504708;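 active = inhibition at or below a set negative limit, negative inhibition meaning the enzyme was activated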
PfGluPho conf: PfG6PD inhibition, single-dose confirmed | AID 504753 | shares compounds with PfGluPho inh | 2,400 compounds, 34% hits | recombinant PfGluPho, NADPH-diaphorase-resazurin fluorescence | inhibition, % at 20 µM;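 active = inhibition of at least 50% at 20 µM in any single replicate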;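 note: 0% = DMSO with substrate and 100% = DMSO lacking glucose-6-phosphate substrate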
Diaphorase 10uM: inhibits diaphorase or oxidizes, flagging false PfG6PD hits; shares compounds with PfGluPho inh; AID 504862; diaphorase-coupled resazurin reduction, fluorescence, NADPH 10 uM; inhibition, % at 20 µM; 820 compounds, 39% hits;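 active = average inhibition reaching 50% or more with the compound at 20 µM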;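 note: resorufin red fluorescence formed as diaphorase reduces resazurin using NADPH; 0% = DMSO with enzyme and 100% = DMSO without enzyme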
Diaphorase 30uM: counter-screen for P. falciparum G6PD inhibitors: diaphorase inhibitors, oxidizers | shares compounds with PfGluPho inh | Diaphorase/resazurin coupled assay, resorufin fluorescence, 30 uM NADPH | inhibition, % at 20 µM | 820 compounds, 29% hits | AID 504863;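 active = inhibition averaging 50% or more, tested at 20 µM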;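 note: 0% = DMSO with enzyme and 100% = DMSO wells lacking diaphorase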
ABHD5-PLIN5 conf: confirmation of human ABHD5-PLIN5 interaction inhibitors; shares compounds with ABHD5 PLIN5 PPI; biochemical ABHD5-PLIN5 interaction, luminescence; inhibition, % at 4 µM; 2,200 compounds, 67% hits; AID 651612; in the data active = inhibition above about 23%;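 note: 0% = DMSO vehicle wells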
HNF4 counter: active in HNF4 split-luciferase counter-screen for ABHD5-PLIN5 inhibitors; inhibition, % at 4 µM; HNF4 dimerization, luminescence, biochemical; 2,200 compounds, 77% hits; AID 651674; shares compounds with ABHD5 PLIN5 PPI;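 active = mean inhibition across replicate wells exceeding the computed hit threshold, cut at about 13% in these data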;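 note: light from luciferase halves that rejoin when HNF4 fusion proteins dimerize; 0% = DMSO only wells and the 100% control is not given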
Granule exo CP1: blocks lytic granule exocytosis; shares compounds with Granule exo inh; TALL-104 cells, LAMP-1 externalization, flow cytometry; stimulated with PMA plus thapsigargin; inhibition, % at 10 µM; 1,500 compounds, 11% hits; AID 651954; in the data active = inhibition above about 60%;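 note: 0% = stimulated vehicle wells and 100% = unstimulated wells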
Numbers without * were called inactive; · = no result given. A selection: hits, their analogues and other compounds. The true share with any hit is near 2.2%.

SMILES	Granule exo inh	ABHD5 PLIN5 PPI	HKDC1 inh	PfGluPho inh	HKDC1 act conf	PfGluPho conf	others
COc1cccc(CNCCc2c[nH]c3ccccc23)c1OCc1ccc(F)cc1	31	19	-8	-4	·	·
O=C1C(O)=CC(=C(c2ccccc2)c2ccccc2)c2ccccc21	-57	97*	78*	117*	18	-25	ABHD5-PLIN5 conf=18;HNF4 counter=88*
CCOC(=O)c1sc(NC(=O)CSc2nnc(Cc3ccccc3)o2)c(C#N)c1C	2	-8	-40	88*	-30	60*	Diaphorase 10uM=-24;Diaphorase 30uM=-18
COc1ccc(S(=O)(=O)N2CCN(c3ccccc3OC)CC2)cc1C(=O)N1CCCCC1	-1	1	-8	-8	·	·
C=Cc1ccc(Cn2c(C)c(C(=O)NCc3ccc(Cl)c(Cl)c3)sc2=O)cc1	10	-1	·	·	·	·
CCC(C)(C)NC(=O)CN(CCc1cccc(C)c1)C(=O)c1csnn1	-5	4	-22	12	·	·
O=C(N/N=C/c1ccc(OC(=O)c2ccc([N+](=O)[O-])cc2)cc1)c1cccnc1	1	6	7	-6	·	·
CC(C)c1nc2oc3c(NCC4CCCO4)ncnc3c2c2c1COC(C)(C)C2 (configuration not stated)	-2	0	40*	66*	63	37
COC1=CC(=O)C(OC)=C(OC)C1=O	1	26*	76*	120*	72	·	ABHD5-PLIN5 conf=52*;HNF4 counter=73*
COc1ccc(S(=O)(=O)Nc2ccc(O)c3ccccc23)cc1	87*	2	46*	40	51	·	Granule exo CP1=6
O=C(O)C[C@H]1c2ccc(C(F)(F)F)cc2S(=O)(=O)N1C1CCCCC1	4	2	2	-16	·	·
COc1cc(CN2CCCC(C(=O)c3ccc4c5c(cccc35)CC4)C2)cc(OC)c1O (configuration not stated)	73*	29*	34	74*	26	79*	Diaphorase 10uM=16;Diaphorase 30uM=0;ABHD5-PLIN5 conf=15;HNF4 counter=40*;Granule exo CP1=2
COC(=O)c1ccc(CCc2cc(O)c(Br)cc2O)cc1	98*	93*	69*	119*	54	19	ABHD5-PLIN5 conf=21;HNF4 counter=48*;Granule exo CP1=77*
COc1ccccc1NS(=O)(=O)c1ccc(C)c(NC(=O)c2c(C)noc2C)c1	0	-6	-1	10	·	·
Cn1c2ccccc2c2ccc3c(c21)C(=O)C=CC3=O	106*	6	37*	81*	0	53*	Diaphorase 10uM=-40;Diaphorase 30uM=-7
COC(=O)CCC(=O)OC1(C)C(=O)C2=CN(c3ccc(OC)cc3)C(c3ccc(OC)cc3)=CC2=C(Br)C1=O (configuration not stated)	0	-19	35	71*	8	48*	Diaphorase 10uM=31;Diaphorase 30uM=24
COc1ccccc1C(=O)Nc1ccc(NC(=O)c2ccco2)cn1	10	-2	-1	12	·	·
O=C1Nc2c(c(=O)[nH]c(=O)n2-c2ccc(F)cc2)C1(NS(=O)(=O)c1ccccc1)C(F)(F)F (configuration not stated)	-4	-8	-6	2	·	·
CCCC[n+]1c2ccccc2cc2ccccc21	-9	87*	42*	54	-1	·	ABHD5-PLIN5 conf=102*;HNF4 counter=100*
Cc1ccc(C(=O)c2c(C)oc3c2C(=O)C(=O)c2ccccc2-3)cc1	103*	51*	48*	107*	46	92*	Diaphorase 10uM=92*;Diaphorase 30uM=98*;ABHD5-PLIN5 conf=84*;HNF4 counter=60*;Granule exo CP1=42
Nc1ccc2nc(-c3ccc(Cl)cc3)[nH]c2c1	0	-5	10	35	·	·
COc1ccc(-c2cc3c(o2)CCCC3OCCN2CCOCC2)cc1 (configuration not stated)	-10	8	·	·	·	·
CCOCCCNC(=S)N1CCN(c2nc(-c3ccccc3)cs2)CC1	9	0	-3	3	·	·
COc1ccc(OC(=O)N2C/C(=C/c3ccccc3)C(=O)/C(=C\c3ccccc3)C2)cc1	62*	75*	36*	14	2	·	ABHD5-PLIN5 conf=104*;HNF4 counter=107*
CC(=O)OCCCNc1cc(SCc2ccco2)c2nonc2c1[N+](=O)[O-]	-2	3	9	54	·	·
SMILES	Granule exo inh	ABHD5 PLIN5 PPI	HKDC1 inh	PfGluPho inh	HKDC1 act conf	PfGluPho conf	others
CCOc1ccc(S(=O)(=O)N2CCCCC2)cc1NC(=O)Cc1ccsc1	-6	8	-4	-5	·	·
CC(C)CNC(=O)c1cc(=O)[nH]c2ccc(S(=O)(=O)Nc3ccc(F)cc3)cc12	0	1	8	-11	·	·
Cc1cc(C)c[n+](C2=C([O-])c3ccccc3C(=O)/C2=N\S(=O)(=O)c2cccs2)c1	15	0	15	66*	·	50*	Diaphorase 10uM=50*;Diaphorase 30uM=44
N=C1N(/N=C/c2ccccc2)C(=Nc2ccccc2)C(=S)N1c1ccccc1	-3	-11	-49	17	-32	·
O=S(=O)(Nc1cc(Sc2ncn[nH]2)c(O)c2ccccc12)c1ccccc1	101*	-4	55*	102*	48	98*	Diaphorase 10uM=53*;Diaphorase 30uM=46;Granule exo CP1=103*
CCOc1ccc(N)c(SSc2cc(OCC)ccc2N)c1	48	73*	-42	68*	-27	45	ABHD5-PLIN5 conf=82*;HNF4 counter=97*
CN(C)c1ccc(C=c2c3cc(O)ccc3n3c2cc(-c2ccccc2)[n+]3C)cc1	26	-7	56*	83*	30	89*	Diaphorase 10uM=35;Diaphorase 30uM=31
Cc1nc(COC(=O)c2cc(O)c3ccccc3c2O)cs1	64*	7	60*	92*	39	55*	Diaphorase 10uM=-11;Diaphorase 30uM=-3
CN(C)c1ccc(N=Cc2nc(-c3ccccc3)oc2O)cc1	-1	-2	-2	31	·	·
CC(=O)c1ccc2c(c1)C1C=CCC1C(C(=O)O)N2 (configuration not stated)	-2	4	34	28	36	·
COc1cc([N+](=O)[O-])ccc1-c1ccc(/C=C2\C(=O)ON=C2c2ccccc2)o1	46	6	44*	74*	25	-9
Nc1ccc(C(=O)N/N=C/c2cccc(Oc3ccccc3)c2)cc1	0	1	-1	21	·	·
Cc1nc2c(nc1C)C(=O)c1ccccc1C2=O	-6	-14	6	-116	·	·
O=C1C(Cl)=C(NCCc2ccccc2)C(=O)c2ccccc21	3	27*	53*	97*	59	80*	Diaphorase 10uM=2;Diaphorase 30uM=-2;ABHD5-PLIN5 conf=88*;HNF4 counter=104*
